The list is not random: actives were taken first. Their share in the collection is about 3.1%.
ABHD5 PLIN5 PPI – ABHD5-PLIN5 interaction inhibitors, primary screen, cell lysate, split luciferase complementation, luminescence. Perilipin-5 (Homo sapiens) + 1-acylglycerol-3-phosphate O-acyltransferase ABHD5 (Homo …. Split G. princeps luciferase complementation, 4 h. inhibition, % at 4 µM. hit rate 0.78% among 360,000;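 active = inhibition above the mean inhibition across every tested compound plus 3 SD, cut at about 22% in these data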;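 also: 0% = DMSO only wells and the 100% control is not disclosed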
UHRF1 MBD2 ctr – UHRF1 methylated DNA binding inhibitors, primary screen, counter-screen for MBD2 inhibitor project, biochemical, TR-FRET, human UHRF1, single concentration; E3 ubiquitin-protein ligase UHRF1 (Homo sapiens), Q96T88; AID 687016, 2013; inhibition, % at 4.4 µM; UHRF1 binding to methylated oligo; hit rate 0.75% among 370,000; in the data active = inhibition above about 21%;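 also: UHRF1 SRA domain binding a hemimethylated CpG hairpin DNA probe; 0% = median of test compound wells and 100% = reference inhibitor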
RBBP9 inhibitor – human RBBP9 inhibitors, primary screen, biochemical, fluorescence polarization, FP-Rh probe, HTS; hit rate 0.2% among 220,000; Serine hydrolase RBBP9 (Homo sapiens), O75884; inhibition, % at 7.94 µM; AID 1515, 2009; recombinant RBBP9;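 active = inhibition above the campaign mean of all tested compounds plus 3 SD, cut at about 14% in these data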;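 also: plate controls were DMSO wells with RBBP9 for no effect and wells lacking RBBP9 protein for full effect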
Target sequence (O75884 whole entry, looked up): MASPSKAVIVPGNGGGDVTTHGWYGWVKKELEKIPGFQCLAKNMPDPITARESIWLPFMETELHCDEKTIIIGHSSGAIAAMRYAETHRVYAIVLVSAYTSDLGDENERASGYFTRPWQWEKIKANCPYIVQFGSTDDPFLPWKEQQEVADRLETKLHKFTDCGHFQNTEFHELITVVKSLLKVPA
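Controls: DMSO-treated enzyme wells and wells lacking RBBP9 | Material: RBBP9 protein | Technique: Fluorescence polarization | Replication: Single well per compound, no replicates | Buffer or medium: Tris-NaCl-Pluronic buffer, pH 8.0 | Timing: 30 min compound preincubation, 45 min probe labeling, 25 °C | Read-out basis: Percent inhibition from mP, scaled between DMSO and no-protein wells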
LEDGF integ inh – blockers of LEDGF/p75-dependent integrase strand transfer – biochemical, TR-FRET, high throughput, primary screen. HIV-1 integrase (with human LEDGF/p75). TR-FRET IN-LEDGF/p75 DNA integration, Eu/Cy5. inhibition, % at 3.7 µM. hit rate 0.64% among 370,000. AID 743269, 2014;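 active = inhibition above the screen-wide mean plus 3 SD, cut at about 13% in these data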;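 also: signal is the Cy5 over europium emission ratio at 671 and 618 nm; 0% = plate median of compound wells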
MBD2 DNA inh – inhibitors of MBD2 binding to methylated DNA, primary screen, biochemical, TR-FRET, DNA-binding domain, human | Methyl-CpG-binding domain protein 2 (Homo sapiens), Q9UBB5 | MBD2 binding to methylated oligonucleotide | inhibition, % at 4.4 µM | hit rate 0.31% among 370,000; in the data active = inhibition above about 13%
Target sequence (Q9UBB5 whole entry, looked up, the tested form may be a part): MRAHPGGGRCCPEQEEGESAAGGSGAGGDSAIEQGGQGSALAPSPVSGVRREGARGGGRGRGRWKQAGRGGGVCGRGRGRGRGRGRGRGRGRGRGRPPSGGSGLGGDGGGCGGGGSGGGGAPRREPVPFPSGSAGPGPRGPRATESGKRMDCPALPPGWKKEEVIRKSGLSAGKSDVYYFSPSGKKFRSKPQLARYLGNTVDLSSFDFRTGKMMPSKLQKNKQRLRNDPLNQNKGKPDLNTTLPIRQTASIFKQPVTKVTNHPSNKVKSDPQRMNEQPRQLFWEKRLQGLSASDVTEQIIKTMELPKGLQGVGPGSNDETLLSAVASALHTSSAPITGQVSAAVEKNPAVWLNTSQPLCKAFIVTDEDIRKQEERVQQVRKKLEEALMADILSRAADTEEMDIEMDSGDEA
PRMT1 FP inh – PRMT1 methyltransferase inhibitors, primary screen, biochemical, fluorescence polarization. inhibition, % at 2.79 µM. recombinant PRMT1, activity-based probe fluorescence polarization. hit rate 1.3% among 370,000. Protein arginine N-methyltransferase 1 (Homo sapiens), Q99873;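 active = inhibition above about 21% made by adding two undisclosed values, limit read from the data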
ABHD5 PLIN5 conf – ABHD5-PLIN5 interaction inhibitors, confirmation, biochemical, luminescence; shares compounds with ABHD5 PLIN5 PPI; inhibition, % at 4 µM; hit rate 67% among 2,200; AID 651612, 2012; in the data active = inhibition above about 23%;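 also: 0% = DMSO vehicle wells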
HNF4 split-luc – HNF4 dimerization inhibitors, counter-screen for ABHD5-PLIN5 interaction inhibitor project, biochemical, split-luciferase complementation, luminescence. hit rate 77% among 2,200. inhibition, % at 4 µM. AID 651674, 2012. shares compounds with ABHD5 PLIN5 PPI;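 active = mean inhibition across replicate wells exceeding the computed hit threshold, cut at about 13% in these data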;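 also: light from luciferase halves that rejoin when HNF4 fusion proteins dimerize; 0% = DMSO only wells and the 100% control is not given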
Starred values were filed as active, the others as inactive.

Screening CCOC(=O)[C@]12Cc3cc(C)ccc3[C@H]1N(C1CCCCC1)C(=O)c1ccccc12 returned ABHD5 PLIN5 PPI 48*, UHRF1 MBD2 ctr -2, LEDGF integ inh 1, MBD2 DNA inh 1, PRMT1 FP inh -1, ABHD5 PLIN5 conf 21 and HNF4 split-luc 39*.
Screening CCOC(=O)[C@]12Cc3c(cc(OC)c(OC)c3OC)[C@H]1N(C1CCCCC1)C(=O)c1ccccc12 returned ABHD5 PLIN5 PPI 39*, UHRF1 MBD2 ctr -1, LEDGF integ inh -4, MBD2 DNA inh -2, PRMT1 FP inh 1, ABHD5 PLIN5 conf 20 and HNF4 split-luc 32*.
`Fc1ccc2nc(-c3ccc(CN4CCC(n5nnc6ccccc65)CC4)cc3)c(-c3ccccc3)nc2c1` gave UHRF1 MBD2 ctr -1, LEDGF integ inh 5, MBD2 DNA inh -5 and PRMT1 FP inh -5.
`COc1cc(/C=C2\C(=O)NC(=O)N(c3ccccc3)C2=O)cc(OC)c1O` gave ABHD5 PLIN5 PPI 34*, UHRF1 MBD2 ctr 3, RBBP9 inhibitor -5, LEDGF integ inh -1, MBD2 DNA inh 0, PRMT1 FP inh 8, ABHD5 PLIN5 conf 17 and HNF4 split-luc 22*.
Cn1cc(/C=C2\C(=O)NC(=O)N(c3ccccc3)C2=O)c2ccccc21 was read as ABHD5 PLIN5 PPI 29*, UHRF1 MBD2 ctr -3, LEDGF integ inh 0, MBD2 DNA inh -4, PRMT1 FP inh 6, ABHD5 PLIN5 conf 14 and HNF4 split-luc 15*.
Screening CCOC(=O)[C@]12Cc3cc(Cl)ccc3[C@H]1N(C1CCCCC1)C(=O)c1cc(OC)ccc12 returned ABHD5 PLIN5 PPI 61*, UHRF1 MBD2 ctr -4, LEDGF integ inh 1, MBD2 DNA inh 2, PRMT1 FP inh -2, ABHD5 PLIN5 conf 39* and HNF4 split-luc 58*.
`O=c1[nH]c(=O)n(Cc2ccco2)c(O)c1C=NCc1cccs1` gave ABHD5 PLIN5 PPI 4, UHRF1 MBD2 ctr 3, RBBP9 inhibitor 9, LEDGF integ inh 0, MBD2 DNA inh 3 and PRMT1 FP inh 9.
Screening CC1(C)C[C@H]2C=C(C=O)[C@]3(C=O)C[C@]3(C)[C@H]2C1 returned ABHD5 PLIN5 PPI 63*, UHRF1 MBD2 ctr 0, RBBP9 inhibitor -7, LEDGF integ inh 5, MBD2 DNA inh 1, PRMT1 FP inh -3, ABHD5 PLIN5 conf 70* and HNF4 split-luc 4.
CC(NC(=O)OCc1ccccc1)P(=O)(Oc1ccccc1)Oc1ccccc1 (centres undefined) was read as UHRF1 MBD2 ctr 2, LEDGF integ inh 3, MBD2 DNA inh -4 and PRMT1 FP inh -6.
For O=C(O)Cn1cc(/C=C2\C(=O)NC(=O)N(c3ccc(Cl)cc3)C2=O)c2ccccc21 the results were ABHD5 PLIN5 PPI 36*, UHRF1 MBD2 ctr -3, LEDGF integ inh 0, MBD2 DNA inh -4, PRMT1 FP inh 1, ABHD5 PLIN5 conf 33* and HNF4 split-luc 32*.
Screening O=C(O)Cn1cc(C=C2C(=O)NC(=O)NC2=O)c2ccccc21 returned ABHD5 PLIN5 PPI 32*, UHRF1 MBD2 ctr -8, LEDGF integ inh -2, MBD2 DNA inh -3, PRMT1 FP inh 12, ABHD5 PLIN5 conf 12 and HNF4 split-luc 12.
Screening COc1ccc(C(=O)CN2CCOCC2)cc1F returned ABHD5 PLIN5 PPI 31*, UHRF1 MBD2 ctr -2, RBBP9 inhibitor 5, LEDGF integ inh -1, MBD2 DNA inh 1, PRMT1 FP inh 0, ABHD5 PLIN5 conf -3 and HNF4 split-luc 9.
Screening C=CCn1c(O)c(C(CC)=Nc2cccc(C(F)(F)F)c2)c(=O)[nH]c1=O returned ABHD5 PLIN5 PPI 12, UHRF1 MBD2 ctr -3, RBBP9 inhibitor -7, LEDGF integ inh -1, MBD2 DNA inh -5 and PRMT1 FP inh 1.
`Cc1cc(/C=C2\C(=O)NC(=O)N(c3ccc(F)cc3)C2=O)c(C)n1-c1ccc(C(=O)O)cc1` gave ABHD5 PLIN5 PPI 8, UHRF1 MBD2 ctr -1, RBBP9 inhibitor -10, LEDGF integ inh 4, MBD2 DNA inh 0 and PRMT1 FP inh 3.
O=C(c1cc([N+](=O)[O-])ccc1N1CCNCC1)N1CCOCC1 was read as ABHD5 PLIN5 PPI 0, UHRF1 MBD2 ctr 3, RBBP9 inhibitor 1, LEDGF integ inh -1, MBD2 DNA inh 1 and PRMT1 FP inh -2.
`CCOC(=O)Cn1cc(C=C2C(=O)N(C)C(=O)N(C)C2=O)c2ccccc21` gave ABHD5 PLIN5 PPI 29*, UHRF1 MBD2 ctr -2, LEDGF integ inh 3, MBD2 DNA inh -2, PRMT1 FP inh 16, ABHD5 PLIN5 conf 8 and HNF4 split-luc 11.
CCOC(=O)[C@]12Cc3ccc(C)cc3[C@H]1N(C1CCCCC1)C(=O)c1ccccc12 was read as ABHD5 PLIN5 PPI 40*, UHRF1 MBD2 ctr -1, LEDGF integ inh 1, MBD2 DNA inh -9, PRMT1 FP inh 0, ABHD5 PLIN5 conf 30* and HNF4 split-luc 21*.
CCC1=Nc2cc(C(=O)N3CCC4(CC3)OCCO4)ccc2Sc2ccccc21 was read as ABHD5 PLIN5 PPI 4, UHRF1 MBD2 ctr 4, LEDGF integ inh -4, MBD2 DNA inh 2 and PRMT1 FP inh 0.
Screening N#CCC[C@@H]1CC[C@]2(CCCN(Cc3ccccn3)C2)O1 returned UHRF1 MBD2 ctr 5, LEDGF integ inh 0, MBD2 DNA inh -5 and PRMT1 FP inh 4.
Screening O=C(NC1CCCCC1)N1Cc2ccccc2-n2nncc2C1 returned ABHD5 PLIN5 PPI 2, UHRF1 MBD2 ctr 0, LEDGF integ inh 2, MBD2 DNA inh -6 and PRMT1 FP inh 1.
For O=C(NC(CCC(O)CO)P(=O)(Oc1ccccc1)Oc1ccccc1)OCc1ccccc1 (centres undefined) the results were UHRF1 MBD2 ctr -1, LEDGF integ inh -1, MBD2 DNA inh 0 and PRMT1 FP inh -3.
Screening CCN(CC)c1ccc(N=Cc2c(O)n(CCc3ccc(OC)c(OC)c3)c(=O)[nH]c2=O)cc1 returned ABHD5 PLIN5 PPI 2, UHRF1 MBD2 ctr -11, RBBP9 inhibitor -6, LEDGF integ inh 4, MBD2 DNA inh -6 and PRMT1 FP inh 6.
`Cc1c2cnn(CC(=O)N3CCC4(CC3)OCCO4)c(=O)c2c(C)n1Cc1ccccc1Cl` gave ABHD5 PLIN5 PPI 3, UHRF1 MBD2 ctr 0, LEDGF integ inh 0, MBD2 DNA inh -1 and PRMT1 FP inh -2.
